In ChEMBL document CHEMBL1140385, “Synthesis and antibacterial activity of 3-substituted-6-(3-ethyl-4-methylanilino)uracils” (J Med Chem, 2005):
≈ marks a conversion by molar mass, not a printed value.

Assays:
[1] = molecular target: DNA polymerase III PolC-type (Bacillus subtilis (strain 168), UniProt P13267); assay: Inhibitory concentration against Bacillus subtilis DNA polymerase IIIC using [3H]dTMP 250 pM (30 degree C for 10 min)
Summary of the method: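 Homogeneous recombinant B. subtilis pol IIIC, 0.025-0.06 units, acted on activated calf thymus DNA with Mg2+, DTT, glycerol, dATP, dCTP, dTTP and [3H]dTTP, without dGTP. Compounds were serially diluted from DMSO. Reactions ran 10 min at 30 °C, were stopped with TCA-pyrophosphate, and the filter-collected precipitate was scintillation counted. Apparent Ki was read directly from this truncated assay; average standard deviation ±44%.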

Staphylococcus aureus [2] = assay: Serum effect on MIC against Staphylococcus aureus (Smith) as ratio of MIC value in presence and absence of 50% fetal calf serum; type: functional
Summary of the method: (§1)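 Broth microdilution MIC was repeated with 50% fetal calf serum added to the growth medium (LB for S. aureus, brain-heart infusion broth for E. faecalis). The inoculum was (3-7) × 10^5 CFU/mL in 1% DMSO, incubated at 37 °C for 16-24 h, and read by OD600. The serum effect is the MIC with serum relative to the MIC without serum.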

Bacillus subtilis = assay: In vitro minimum inhibitory concentration against Bacillus subtilis upon incubation at 37 degree C for 16 to 24 h; type: functional
Staphylococcus aureus [3] = assay: In vitro minimum inhibitory concentration against Staphylococcus aureus upon incubation at 37 degree C for 16 to 24 hr by dissolving in DMSO (1%); type: functional
Enterococcus faecalis [4] = assay: In vitro minimum inhibitory concentration against Enterococcus faecalis upon incubation at 37 degree C for 16 to 24 hr by dissolving in DMSO (1%); type: functional
Summary of the method: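 Log-phase E. faecalis was grown in brain-heart infusion broth and seeded at (3-7) × 10^5 CFU/mL. Duplicate 2-fold dilutions ran from 20 to 1.25 µg/mL, final 1% DMSO. After 16-24 h at 37 °C with shaking, OD600 was read.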

Staphylococcus aureus [5] = assay: In vitro minimum inhibitory concentration against Staphylococcus aureus (Smith) upon incubation at 37 degree C for 16 to 24 hr by dissolving in DMSO (1%); type: functional
Enterococcus faecium [6] = assay: In vitro minimum inhibitory concentration against Enterococcus fecium upon incubation at 37 degree C for 16 to 24 hr by dissolving in DMSO (1%); type: functional
Summary of the method: (§2)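 Broth microdilution (modified NCCLS M7-A4). Enterococci grown to log phase in brain-heart infusion broth, seeded at (3-7) × 10⁵ CFU/mL. Compounds 2-fold diluted from DMSO stocks, 20 to 1.25 µg/mL, final 1% DMSO, in duplicate. Incubated 37 °C, 16-24 h, with shaking. OD600 read.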

Staphylococcus aureus [7] = assay: In vitro minimum inhibitory concentration against Methicillin-resistant Staphylococcus aureus upon incubation at 37 degree C for 16 to 24 hr by dissolving in DMSO (1%); type: functional
Summary of the method: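 Broth microdilution (modified NCCLS M7-A4). Staphylococci grown to log phase in Luria broth, seeded at (3-7) × 10⁵ CFU/mL. Compounds 2-fold diluted from DMSO stocks, 20 to 1.25 µg/mL, final 1% DMSO, in duplicate. Incubated 37 °C, 16-24 h, with shaking. OD600 read.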

Enterococcus faecium [8] = assay: In vitro minimum inhibitory concentration against Vancomycin resistant Enterococci faecium upon incubation at 37 degree C for 16 to 24 hr by dissolving in DMSO (1%); type: functional; summary of the method: as §2
Staphylococcus aureus [9] = assay: Effect on survival of staphylococcus aureus (Smith) ip-infected mice at a concentration 10 mg/kg; type: functional
Summary of the method: (§3)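 Male pathogen-free Swiss-Webster mice (20-24 g), groups of five, infected ip with ca. 10⁸ CFU log-phase S. aureus Smith (grown 37 °C in LB, washed, in 0.5 mL LB). Single ip dose 15 min post-infection, in 10% DMSO/peanut oil or PBS. Survivors counted at 72 h post-infection.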

Enterococcus faecalis [10] = assay: Serum effect on MIC of compound was measured against Enterococcus faecalis as ratio of MIC value in presence and absence of 50% fetal calf serum; type: functional; summary of the method: as §1
Staphylococcus aureus [11] = assay: Effect on survival of staphylococcus aureus (Smith) ip-infected mice at a concentration 20 mg/kg; type: functional; summary of the method: as §3

Sequence of DNA polymerase III PolC-type (P13267 whole entry, the tested form may be a part): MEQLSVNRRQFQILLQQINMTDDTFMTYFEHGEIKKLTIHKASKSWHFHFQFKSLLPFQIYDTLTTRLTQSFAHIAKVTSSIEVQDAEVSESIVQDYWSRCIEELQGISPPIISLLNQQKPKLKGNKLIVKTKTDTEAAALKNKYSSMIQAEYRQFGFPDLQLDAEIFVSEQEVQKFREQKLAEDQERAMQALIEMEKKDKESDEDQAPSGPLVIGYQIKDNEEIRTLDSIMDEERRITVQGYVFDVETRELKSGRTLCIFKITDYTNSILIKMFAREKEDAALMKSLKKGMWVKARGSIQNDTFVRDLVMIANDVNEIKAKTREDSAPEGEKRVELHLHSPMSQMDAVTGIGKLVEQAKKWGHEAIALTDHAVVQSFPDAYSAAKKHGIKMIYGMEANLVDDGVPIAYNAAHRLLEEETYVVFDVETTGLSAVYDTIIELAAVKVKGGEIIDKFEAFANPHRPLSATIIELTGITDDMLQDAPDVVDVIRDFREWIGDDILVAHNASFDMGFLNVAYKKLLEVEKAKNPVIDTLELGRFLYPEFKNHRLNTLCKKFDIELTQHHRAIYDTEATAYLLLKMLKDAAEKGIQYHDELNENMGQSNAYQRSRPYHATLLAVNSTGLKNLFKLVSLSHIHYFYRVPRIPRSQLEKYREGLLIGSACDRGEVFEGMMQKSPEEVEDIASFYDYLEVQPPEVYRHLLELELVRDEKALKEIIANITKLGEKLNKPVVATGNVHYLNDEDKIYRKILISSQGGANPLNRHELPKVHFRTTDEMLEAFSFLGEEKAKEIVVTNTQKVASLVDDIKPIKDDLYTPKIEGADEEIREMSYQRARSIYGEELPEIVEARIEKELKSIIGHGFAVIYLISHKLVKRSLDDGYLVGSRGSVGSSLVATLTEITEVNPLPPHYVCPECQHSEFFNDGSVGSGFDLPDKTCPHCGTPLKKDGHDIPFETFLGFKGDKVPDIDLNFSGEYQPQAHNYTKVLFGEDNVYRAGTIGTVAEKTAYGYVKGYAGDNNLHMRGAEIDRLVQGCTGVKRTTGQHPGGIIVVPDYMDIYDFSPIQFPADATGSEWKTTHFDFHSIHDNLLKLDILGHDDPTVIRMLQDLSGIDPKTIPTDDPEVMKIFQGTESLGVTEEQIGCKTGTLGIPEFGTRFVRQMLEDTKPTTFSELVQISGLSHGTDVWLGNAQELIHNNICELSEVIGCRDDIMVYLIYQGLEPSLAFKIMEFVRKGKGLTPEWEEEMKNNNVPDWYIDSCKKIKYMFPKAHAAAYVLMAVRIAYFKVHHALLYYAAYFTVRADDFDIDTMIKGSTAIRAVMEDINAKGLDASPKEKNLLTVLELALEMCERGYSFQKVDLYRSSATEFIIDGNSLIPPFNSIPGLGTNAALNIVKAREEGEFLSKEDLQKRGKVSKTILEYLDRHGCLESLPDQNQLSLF

Compound	Ki [1]	MIC+/MIC- (Staphylococcus aureus [2])	MIC (Bacillus subtilis)	MIC (Staphylococcus aureus [3])	MIC (Enterococcus faecalis [4])	MIC (Staphylococcus aureus [5])	MIC (Enterococcus faecium [6])	MIC (Staphylococcus aureus [7])	MIC (Enterococcus faecium [8])	Activity (Staphylococcus aureus [9])	MIC+/MIC- (Enterococcus faecalis [10])	Activity (Staphylococcus aureus [11])
CCc1cc(Nc2cc(=O)n(CCCCCCCCCO)c(=O)[nH]2)ccc1C	87 nM	>32	< 1.25 µg/mL	20 µg/mL (≈ 51.6 µM)	2.5 µg/mL (≈ 6.45 µM)	2.5 µg/mL (≈ 6.45 µM)	2.5 µg/mL (≈ 6.45 µM)	20 µg/mL (≈ 51.6 µM)	2.5 µg/mL (≈ 6.45 µM)			
CCc1cc(Nc2cc(=O)n(CCCC#N)c(=O)[nH]2)ccc1C		5.4		5 µg/mL (≈ 16 µM)	5 µg/mL (≈ 16 µM)		5 µg/mL (≈ 16 µM)	5 µg/mL (≈ 16 µM)	5 µg/mL (≈ 16 µM)	2		
CCc1cc(Nc2cc(=O)n(CCOC(C)=O)c(=O)[nH]2)ccc1C	120 nM		1.25 µg/mL (≈ 3.77 µM)	5 µg/mL (≈ 15.1 µM)	5 µg/mL (≈ 15.1 µM)	3.75 µg/mL (≈ 11.3 µM)	5 µg/mL (≈ 15.1 µM)	5 µg/mL (≈ 15.1 µM)	5 µg/mL (≈ 15.1 µM)			
CCc1cc(Nc2cc(=O)n(CCOC)c(=O)[nH]2)ccc1C	127 nM	6.9	< 1.25 µg/mL	2.5 µg/mL (≈ 8.24 µM)	5 µg/mL (≈ 16.5 µM)	2.5 µg/mL (≈ 8.24 µM)	2.5 µg/mL (≈ 8.24 µM)	5 µg/mL (≈ 16.5 µM)	2.5 µg/mL (≈ 8.24 µM)			
CCc1cc(Nc2cc(=O)n(CCCOC)c(=O)[nH]2)ccc1C	120 nM	4.9	< 1.25 µg/mL	2.5 µg/mL (≈ 7.88 µM)	5 µg/mL (≈ 15.8 µM)	2.5 µg/mL (≈ 7.88 µM)	2.5 µg/mL (≈ 7.88 µM)	2.5 µg/mL (≈ 7.88 µM)	2.5 µg/mL (≈ 7.88 µM)			
CCc1cc(Nc2cc(=O)n(CCCN3CCOCC3)c(=O)[nH]2)ccc1C		2.9			10 µg/mL (≈ 26.8 µM)	10 µg/mL (≈ 26.8 µM)	5 µg/mL (≈ 13.4 µM)	10 µg/mL (≈ 26.8 µM)	5 µg/mL (≈ 13.4 µM)		1.6	
CCc1cc(Nc2cc(=O)n(CCCO)c(=O)[nH]2)ccc1C	130 nM	5.6	< 1.25 µg/mL	2.5 µg/mL (≈ 8.24 µM)	5 µg/mL (≈ 16.5 µM)	5 µg/mL (≈ 16.5 µM)	2.5 µg/mL (≈ 8.24 µM)	5 µg/mL (≈ 16.5 µM)	2.5 µg/mL (≈ 8.24 µM)			
CCc1cc(Nc2cc(=O)n(CCCCCO)c(=O)[nH]2)ccc1C	43 nM	11.6	< 1.25 µg/mL	5 µg/mL (≈ 15.1 µM)	2.5 µg/mL (≈ 7.54 µM)	2.5 µg/mL (≈ 7.54 µM)	2.5 µg/mL (≈ 7.54 µM)	5 µg/mL (≈ 15.1 µM)	2.5 µg/mL (≈ 7.54 µM)			
CCc1cc(Nc2cc(=O)n(CCCCCCCCN3CCOCC3)c(=O)[nH]2)ccc1C	76 nM	>7.1	2.5 µg/mL (≈ 5.65 µM)	10 µg/mL (≈ 22.6 µM)	10 µg/mL (≈ 22.6 µM)	10 µg/mL (≈ 22.6 µM)	10 µg/mL (≈ 22.6 µM)	20 µg/mL (≈ 45.2 µM)	5 µg/mL (≈ 11.3 µM)		>12.8	
CN[C@H](CC(C)C)C(=O)N[C@H]1C(=O)N[C@@H](CC(N)=O)C(=O)N[C@H]2C(=O)N[C@H]3C(=O)N[C@H](C(=O)N[C@H](C(=O)O)c4cc(O)cc(O)c4-c4cc3ccc4O)[C@H](O)c3ccc(c(Cl)c3)Oc3cc2cc(c3O[C@@H]2O[C@H](CO)[C@@H](O)[C@H](O)[C@H]2O[C@H]2C[C@](C)(N)[C@H](O)[C@H](C)O2)Oc2ccc(cc2Cl)[C@H]1O [VANCOMYCIN]					0.625 µg/mL (≈ 0.431 µM)		1.25 µg/mL (≈ 0.863 µM)	0.625 µg/mL (≈ 0.431 µM)	> 20 µg/mL	5		5
CCc1cc(Nc2cc(=O)n(CCN3CCOCC3)c(=O)[nH]2)ccc1C		5.5		10 µg/mL (≈ 27.9 µM)	5 µg/mL (≈ 13.9 µM)			5 µg/mL (≈ 13.9 µM)	5 µg/mL (≈ 13.9 µM)		2.7	
CCc1cc(Nc2cc(=O)n(CCOCCO)c(=O)[nH]2)ccc1C		7.5			5 µg/mL (≈ 15 µM)	5 µg/mL (≈ 15 µM)	5 µg/mL (≈ 15 µM)	10 µg/mL (≈ 30 µM)	2.5 µg/mL (≈ 7.5 µM)	4		
CCc1cc(Nc2cc(=O)n(CCOCCOC)c(=O)[nH]2)ccc1C		5.5		5 µg/mL (≈ 14.4 µM)	5 µg/mL (≈ 14.4 µM)		5 µg/mL (≈ 14.4 µM)	5 µg/mL (≈ 14.4 µM)	5 µg/mL (≈ 14.4 µM)	2		
CCc1cc(Nc2cc(=O)n(CCCCNS(=O)(=O)c3ccc(C)cc3)c(=O)[nH]2)ccc1C	230 nM		5 µg/mL (≈ 10.6 µM)	5 µg/mL (≈ 10.6 µM)	5 µg/mL (≈ 10.6 µM)	5 µg/mL (≈ 10.6 µM)	5 µg/mL (≈ 10.6 µM)	> 20 µg/mL	5 µg/mL (≈ 10.6 µM)			
CCc1cc(Nc2cc(=O)n(CCOCCOc3ccccc3)c(=O)[nH]2)ccc1C	56 nM	>5.6	< 1.25 µg/mL	20 µg/mL (≈ 48.8 µM)	5 µg/mL (≈ 12.2 µM)	20 µg/mL (≈ 48.8 µM)	2.5 µg/mL (≈ 6.11 µM)	20 µg/mL (≈ 48.8 µM)	5 µg/mL (≈ 12.2 µM)			
CCn1cc(C(=O)O)c(=O)c2cc(F)c(N3CCNCC3)cc21 [NORFLOXACIN]		0.4	0.313 µg/mL (≈ 0.98 µM)	0.625 µg/mL (≈ 1.96 µM)	2.5 µg/mL (≈ 7.83 µM)	0.156 µg/mL (≈ 0.489 µM)	10 µg/mL (≈ 31.3 µM)	40 µg/mL (≈ 125 µM)	80 µg/mL (≈ 251 µM)		2.2	
CCc1cc(Nc2cc(=O)n(CCCCCN)c(=O)[nH]2)ccc1C.Cl	185 nM		< 1.25 µg/mL	5 µg/mL	> 20 µg/mL	10 µg/mL	20 µg/mL	10 µg/mL	> 20 µg/mL			
